From ChEMBL document CHEMBL2417509, “Synthesis and biological evaluation of prodigiosene conjugates of porphyrin, estrone and 4-hydroxytamoxifen” (2013)
The source made the active and inactive calls. The calls are words filed in the database; no cut-off is given here.

Test system: MCF7
Assay: Cytotoxicity against human ER positive MCF7 cells assessed as cell viability at 1 uM after 72 hrs by MTT assay
Assay type: functional, cell-based
Outline: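 Lines kept in DMEM with 10% fetal bovine serum and 1% penicillin/streptomycin at 37 °C, 5% CO2. Compound applied at 1 µM for 72 h, then standard MTT reduction read-out. Viability given as mean percentage of formazan formed by treated cells relative to mock-treated cells (0.1% DMSO). Run in quadruplicate, standard error, Student's t-test.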

| SMILES | Activity |
| --- | --- |
| COc1cc(-c2ccc[nH]2)[nH]c1/C=C1\N=C(C)C(C(=O)CCCCC(=O)Oc2ccc3c(c2)CC[C@@H]2[C@@H]3CC[C@]3(C)C(=O)CC[C@@H]23)=C1C | inactive |
| COc1cc(-c2ccc[nH]2)[nH]c1/C=C1\N=C(C)C(C(=O)CCCCCCCCC(=O)Oc2ccc3c(c2)CC[C@@H]2[C@@H]3CC[C@]3(C)C(=O)CC[C@@H]23)=C1C | inactive |
